From ChEMBL document CHEMBL1125195, “Novel compounds possessing potent cAMP and cGMP phosphodiesterase inhibitory activity. Synthesis and cardiovascular effects of a series of imidazo[1,2-a]quinoxalinones and imidazo[1,5-a]quinoxalinones and their aza analogues” (J Med Chem, 1991)
Activity calls are given as the source filed them. The rule behind the calls is not given here.

How the values were obtained:
Canis familiaris [1] = species on record: Canis familiaris; assay: In vitro vascular relaxation in canine mesenteric veins precontracted with phenylephrine.; format: functional; details: Canis lupus familiaris, Mesenteric vein
How it was run: (§1)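 Isolated vessels in warm PSS. Arteries constricted with prostaglandin F2α, veins with phenylephrine. Cumulative drug challenges, each added after relaxation plateaued. Delta force is expressed as % of agonist actual force (total minus basal) and as % of maximal relaxation. EC50 is found by linear interpolation between the points bracketing 50% relaxation. Afterwards tissues were rinsed every 10 min, reconstricted, and challenged with acetylcholine (arteries) or thrombin (veins).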

[2] = Inhibition of crude cGMP phosphodiesterase from canine thoracic aorta; format: tissue-based, Canis lupus familiaris
How it was run: (§2)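 Crude homogenates: cAMP PDE from canine cardiac tissue, cGMP PDE from canine thoracic aorta. Value is drug concentration (μM) giving 50% inhibition. Mean of at least three determinations, ranges within ±10%.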

[3] = Inhibition of crude cAMP phosphodiesterase from canine […]; design: species or system Canis lupus familiaris; how it was run: as §2
[4] = In vitro increase in contractile force in ferret papillary muscle strips.; format: functional, Mustela putorius furo, Muscle tissue
How it was run: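 Ferret papillary muscle; value is drug concentration (μM) giving a 20% rise in contractile force. Mean of at least two determinations, ranges within ±10%. Inotropic effect also tested with 1 μM propranolol co-administered. NR means not reached at 100 μM.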

Canis familiaris [5] = species on record: Canis familiaris; assay: In vitro vascular relaxation in canine coronary arteries precontracted with prostaglandin F2alpha.; format: functional; details: Canis lupus familiaris; how it was run: as §1
Canis familiaris [6] = assay: (§3) Percent change in left ventricle contractile force in anesthetized dogs after intravenous administration at 3.0 mg/kg; format: functional, Canis lupus familiaris, Heart left ventricle
How it was run: (§4)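 Anesthetized dogs, drug given intravenously at the stated dose. Percent change recorded in LV dP/dt (contractile force), heart rate and mean arterial pressure. Mean of at least four determinations; LV dP/dt ranges within ±10%.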

Canis familiaris [7] = assay: (§5) Percent change in mean arterial blood pressure after intravenous administration in anesthetized dogs at 0.3 mg/kg; format: functional, Canis lupus familiaris; how it was run: as §4
[8] = Inhibition of crude cAMP phosphodiesterase from canine […] (NR = no effect at 100 ug); design: species or system Canis lupus familiaris
How it was run: (§6)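 Crude PDEs from canine tissue homogenates: cAMP enzyme from cardiac tissue, cGMP enzyme from thoracic aorta. Value is drug concentration (μM) causing 50% inhibition. Mean of at least three determinations, ranges within ±10%.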

Canis familiaris [9] = assay: Percent change heart rate after intravenous administration in anesthetized dogs at 0.3 mg/kg (NC<10%); format: functional, Canis lupus familiaris; how it was run: as §4
Canis familiaris [10] = assay: (§7) Percent change in left ventricle contractile force in anesthetized dogs after intravenous administration at 1.0 mg/kg; format: functional, Canis lupus familiaris, Heart left ventricle; how it was run: as §4
Canis familiaris [11] = assay: (§8) Percent change in mean arterial blood pressure after intravenous administration in anesthetized dogs at 3.0 mg/kg; format: functional, Canis lupus familiaris; how it was run: as §4
Mustela putorius furo = species on record: Mustela putorius furo; assay: In vitro increase in contractile force in ferret papillary muscle strips (NR = not reached at 100 ug); format: functional, tissue-based; details: Muscle tissue
How it was run: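 Ferret papillary muscle contractile force measured in vitro; value is drug concentration (μM) giving a 20% rise in contractile force. Inotropic effect also tested with 1 μM propranolol coadministered. Mean of at least two determinations, ranges within ±10%.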

Canis familiaris [12] = assay: Percent change in mean arterial blood pressure after intravenous administration in anesthetized dogs at 1.0 mg/kg; format: functional, Canis lupus familiaris; how it was run: as §4
Canis familiaris [13] = assay: (§9) Percent change in left ventricle contractile force in anesthetized dogs after intravenous administration at 0.3 mg/kg; format: functional, Canis lupus familiaris, Heart left ventricle; how it was run: as §4
[14] = Inhibition of crude cGMP phosphodiesterase from canine thoracic aorta (NR = no effect at 100 ug); format: tissue-based, Canis lupus familiaris; how it was run: as §6
Canis familiaris [15] = assay: Percent change in heart rate after intravenous administration in anesthetized dogs at 3.0 mg/kg (NC<10%); format: functional, Canis lupus familiaris; how it was run: as §4
Canis familiaris [16] = assay: Percent change heart rate after intravenous administration in anesthetized dogs at 1.0 mg/kg; format: functional, Canis lupus familiaris; how it was run: as §4
Canis familiaris [17] = assay: Percent change in heart rate after intravenous administration in anesthetized dogs at 1.0 mg/kg (NC<10%); format: functional, organism-based; design: dose 1 mg/kg; details: Canis lupus familiaris
Canis familiaris [18] = assay: Percent change in heart rate after intravenous administration in anesthetized dogs at 3.0 mg/kg; format: functional, Canis lupus familiaris
Canis familiaris [19] = assay: (§10) Percent change in mean arterial blood pressure after intravenous administration in anesthetized dogs at 1.0 mg/kg (NC<10%); format: functional, organism-based; design: dose 1 mg/kg; details: Canis lupus familiaris
Canis familiaris [20] = assay: Percent change in left ventricle contractile force in anesthetized dogs after intravenous administration at 0.3 mg/kg (NC <10%); format: functional, organism-based; design: dose 0.3 mg/kg; details: Canis lupus familiaris, Heart left ventricle
Canis familiaris [21] = assay: as §8; format: functional, Canis lupus familiaris; remark: listed apart in the source
Canis familiaris [22] = assay: as §3; format: functional, Canis lupus familiaris, Heart left ventricle; remark: listed apart in the source
Canis familiaris [23] = assay: Percent change in mean arterial blood pressure after intravenous administration in anesthetized dogs at 0.3 mg/kg (NC<10%); format: functional, organism-based; design: dose 0.3 mg/kg; details: Canis lupus familiaris
Canis familiaris [24] = assay: Percent change in heart rate after intravenous administration in anesthetized dogs at 0.3 mg/kg (NC<10%); format: functional, organism-based; design: dose 0.3 mg/kg; details: Canis lupus familiaris
Canis familiaris [25] = assay: as §7; format: functional, Canis lupus familiaris, Heart left ventricle; remark: listed apart in the source
Canis familiaris [26] = assay: Percent change in heart rate after intravenous administration in anesthetized dogs at 1.0 mg/kg; format: functional, Canis lupus familiaris
Canis familiaris [27] = assay: as §9; format: functional, Canis lupus familiaris, Heart left ventricle; remark: listed apart in the source
Canis familiaris [28] = assay: Percent change in heart rate after intravenous administration in anesthetized dogs at 0.3 mg/kg; format: functional, Canis lupus familiaris
Canis familiaris [29] = assay: Percent change in left ventricle contractile force in anesthetized dogs after intravenous administration at 0.1 mg/kg; format: functional, Canis lupus familiaris, Heart left ventricle
Canis familiaris [30] = assay: as §10; format: functional, Canis lupus familiaris
Canis familiaris [31] = assay: Percent change in mean arterial blood pressure after intravenous administration in anesthetized dogs at 0.1 mg/kg (NC<10%); format: functional, Canis lupus familiaris
Canis familiaris [32] = assay: Percent change heart rate after intravenous administration in anesthetized dogs at 0.1 mg/kg; format: functional, Canis lupus familiaris
[33] = Inhibition of crude cGMP phosphodiesterase from canine thoracic aorta (NR = no effect at 100 uM); format: tissue-based, Canis lupus familiaris; how it was run: as §2
Canis familiaris [34] = assay: Percent change in mean arterial blood pressure after intravenous administration in anesthetized dogs at 0.03 mg/kg (NC<10%); format: functional, organism-based; design: dose 0.03 mg/kg; details: Canis lupus familiaris
Canis familiaris [35] = assay: as §5; format: functional, Canis lupus familiaris; remark: listed apart in the source
Canis familiaris [36] = assay: Percent change in mean arterial blood pressure after intravenous administration in anesthetized dogs at 0.1 mg/kg; format: functional, Canis lupus familiaris
Canis familiaris [37] = assay: Percent change in heart rate in anesthetized dogs after intravenous administration at 0.03 mg/kg; format: functional, Canis lupus familiaris
Canis familiaris [38] = assay: Percent change in heart rate after intravenous administration in anesthetized dogs at 0.1 mg/kg; format: functional, Canis lupus familiaris
Canis familiaris [39] = assay: Percent change in left ventricle contractile force in anesthetized dogs after intravenous administration at 0.03 mg/kg; format: functional, Canis lupus familiaris, Heart left ventricle
[40] = Inhibition of crude cAMP phosphodiesterase from canine […] (NR = no effect at 100 uM); design: species or system Canis lupus familiaris; how it was run: as §2

Row | Structure (SMILES) | EC50 (Canis familiaris [1]) [µM] | IC50 [2] [µM] | IC50 [3] [µM] | CFC20 [4] [µM] | EC50 (Canis familiaris [5]) [µM] | also measured
1 | CCc1nc(C)c2c(=O)n(C)c3ccccc3n12 | 3.8 | 17 | 18 | 2.3 | 12 | –
2 | Oc1nc2ccccc2n2ccnc12 | – | 44 | 49 | 10 | – | –
3 | Oc1nc2ccc(-n3ccnc3)nc2n2ccnc12 | 9.3 | 39 | 5 | 0.5 | 14 | –
4 | Cc1ncc2c(O)nc3ccccc3n12 | 2.8 | 27 | 16 | 2.1 | 49 | –
5 | CCc1nc(C)c2c(O)nc3ccc(-n4ccnc4)cc3n12 | 0.4 | 4 | 2 | 0.6 | 1.7 | –
6 | Cc1nccn1-c1ccc2nc(O)c3cnc(C)n3c2c1 | 1.1 | 24 | 6 | 1.2 | 5.5 | –
7 | O=[N+]([O-])OCC(CO[N+](=O)[O-])O[N+](=O)[O-] [NITROGLYCERIN] | 0.007 | – | – | – | 0.01 | Delta (Canis familiaris [6]): -17%; Delta (Canis familiaris [7]): -20%; IC50 [8]: Not Active; Delta (Canis familiaris [9]): <10%; Delta (Canis familiaris [10]): -14%; Delta (Canis familiaris [11]): -39%; CFC20 (Mustela putorius furo): inactive; Delta (Canis familiaris [12]): -30%; Delta (Canis familiaris [13]): -9%; IC50 [14]: Not Active; Delta (Canis familiaris [15]): <10%; Delta (Canis familiaris [16]): <10%
8 | Oc1nc2cccnc2n2ccnc12 | 10 | 27 | 44 | 2.2 | 11 | Delta (Canis familiaris [17]): <10% change from control; Delta (Canis familiaris [18]): 24%; Delta (Canis familiaris [19]): <10% change from control; Delta (Canis familiaris [20]): <10% change from control; Delta (Canis familiaris [21]): -40%; Delta (Canis familiaris [22]): 81%; Delta (Canis familiaris [23]): <10% change from control; Delta (Canis familiaris [24]): <10% change from control; Delta (Canis familiaris [25]): 42%
9 | CCc1nc(C)c2c(O)nc3ccccc3n12 | 0.8 | 0.4 | 2 | 0.2 | 1.7 | Delta (Canis familiaris [26]): 42%; Delta (Canis familiaris [27]): 39%; Delta (Canis familiaris [18]): 65%; Delta (Canis familiaris [19]): <10% change from control; Delta (Canis familiaris [21]): -40%; Delta (Canis familiaris [22]): 135%; Delta (Canis familiaris [28]): 22%; Delta (Canis familiaris [23]): <10% change from control; Delta (Canis familiaris [25]): 85%
10 | Cc1nccn1-c1ccc2nc(O)c3cnc(C)n3c2n1 | 2 | 3 | 1 | 0.4 | 24 | –
11 | CCc1ncc2c(O)nc3ccc(-n4ccnc4)cc3n12 | 0.3 | 3 | 2 | 1.2 | 5.3 | –
12 | Cc1ncc2c(O)nc3ccc(-n4ccnc4)cc3n12 | 2.8 | 19 | 8 | 2 | 30 | –
13 | CC(C)Cn1c(=O)n(C)c(=O)c2nc[nH]c21 [ISOBUTYLMETHYLXANTHINE] | 1 | 28 | 20 | 1.5 | 5.5 | Delta (Canis familiaris [29]): 25%; Delta (Canis familiaris [30]): <10%; Delta (Canis familiaris [31]): <10%; Delta (Canis familiaris [28]): 32%; Delta (Canis familiaris [10]): 69%; Delta (Canis familiaris [12]): -18%; Delta (Canis familiaris [13]): 41%; Delta (Canis familiaris [32]): 17%; Delta (Canis familiaris [16]): 45%
14 | CCc1nc(C)c2c(O)nc3ccc(N4CCOCC4)cc3n12 | 0.05 | 0.9 | 0.8 | 0.5 | 0.7 | –
15 | Cc1[nH]c(=O)c(C#N)cc1-c1ccncc1 [MILRINONE] | 0.7 | – | 6 | 0.5 | 1.6 | Delta (Canis familiaris [29]): 58%; IC50 [33]: Not reached; Delta (Canis familiaris [27]): 82%; Delta (Canis familiaris [34]): <10% change from control; Delta (Canis familiaris [28]): 34%; Delta (Canis familiaris [35]): -33%; Delta (Canis familiaris [36]): -15%; Delta (Canis familiaris [37]): 12%; Delta (Canis familiaris [38]): 20%; Delta (Canis familiaris [39]): 31%
16 | Oc1nc2ccc(-n3ccnc3)cc2n2ccnc12 | 3.1 | 13 | 6 | 3.1 | 28 | –
17 | CCc1ncc2c(O)nc3ccncc3n12 | 2.2 | 5 | 5 | 0.3 | 5.2 | –
18 | CCc1nccn1-c1ncnc2c1nc(O)c1cnc(CC)n12 | 23 | 14 | – | – | 59 | IC50 [40]: Not reached
19 | CCc1nc(C)cn1-c1ccc2nc(O)c3c(C)nc(CC)n3c2c1 | 0.1 | 0.3 | 0.4 | 1 | 0.5 | –
20 | Cc1cn2c(n1)c(O)nc1ccccc12 | 0.4 | 36 | 42 | 11 | 5.1 | –
21 | CCc1nc(C)c2c(N)nc3ccccc3n12 | 3.4 | 38 | 22 | – | 11 | –
